Assay results from ChEMBL document CHEMBL5380783, “N-Substituted l-Iminosugars for the Treatment of Sanfilippo Type B Syndrome” (J Med Chem, 2023).
The source made the active and inactive calls. No cut-off for these calls is given here.

Legend:
SK-N-BE(2) [1] = assay: Inhibition of lysosomal defects in NAGLU-silenced human SK-NBE cell clones assessed as reduction in accumulation of enlarged LAMP1-positive lysosomal structures within the cytoplasm at 20 uM incubated for 48 hrs by LAMP1 staining based indirect immunofluorescence assay; assay type: functional
In short: (§1)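 Control and NAGLU-silenced SK-NBE clones grown on coverslips with 20 μM compound for 48 h. Fixed in 3.7% formaldehyde, permeabilized with saponin/BSA buffer, stained with anti-Lamp1 or anti-HS 10E4 for 1 h, then Alexa secondaries. Confocal imaging with 63× objective. Scored as percent cells with enlarged Lamp1 structures or membrane HS, plus mean fluorescence intensity, over 50 random cells from three experiments.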

SK-N-BE(2) [2] = assay: Effect on lysosome size and distribution in human SK-NBE cell clone assessed as at 20 uM incubated for 48 hrs by LAMP1 staining based indirect immunofluorescence assay; assay type: functional; in short: as §1
HaCaT [3] = assay: Cytotoxicity against human HaCaT cells assessed as induction of apoptosis upto 100 uM; assay type: toxicity, cell-based
[4] = Cytotoxicity against human CuFi cells assessed as induction of apoptosis upto 100 uM; assay type: toxicity, cell-based
HaCaT [5] = assay: Antiproliferative activity against human HaCaT cells upto 100 uM; assay type: toxicity, cell-based
SK-N-BE(2) [6] = assay: Inhibition of lysosomal defects in NAGLU-silenced human SK-NBE cell clones assessed as reduction in more concentrated lysosomal distribution in the perinuclear region of the cytoplasm at 20 uM incubated for 48 hrs by LAMP1 staining based indirect immunofluorescence assay; assay type: functional; in short: as §1
SK-N-BE(2) [7] = assay: Inhibition of lysosomal defects in NAGLU-silenced human SK-NBE cell clones assessed as dispersion of lysosomes all over the cytoplasm at 20 uM incubated for 48 hrs by LAMP1 staining based indirect immunofluorescence assay; assay type: functional; in short: as §1
SK-N-BE(2) [8] = assay: Inhibition of heparan sulfate accumulation on cell membrane in NAGLU-silenced human SK-NBE cells clone at 20 uM incubated for 48 hrs by indirect immunofluorescence staining analysis; assay type: functional, cell-based; in short: as §1
Fibroblast [9] = assay: Inhibition of lysosomal defects in Sanfilippo-B patient derived human fibroblast cells assessed as reduction in more concentrated lysosomal distribution in the perinuclear region of the cytoplasm at 20 uM incubated for 48 hrs by LAMP1 staining based indirect immunofluorescence assay; assay type: functional, cell-based
In short: (§2)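 HDFa, MPS IIIA, MPS IIIB and MPS I patient fibroblasts in DMEM, 10% FBS, grown 48 h on coverslips with 20 μM compound. Double immunostained for HS (10E4) and Lamp1 with DAPI, confocal imaging. Mean fluorescence intensity expressed relative to untreated cells (d-enantiomers: percent positive cells), 50 random cells from three experiments.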

Fibroblast [10] = assay: Inhibition of lysosomal defects in Sanfilippo-B patient derived human fibroblast cells assessed as dispersion of lysosomes all over the cytoplasm at 20 uM incubated for 48 hrs by LAMP1 staining based indirect immunofluorescence assay; assay type: functional, cell-based; in short: as §2
Fibroblast [11] = assay: Inhibition of heparan sulfate accumulation on cell membrane in Sanfilippo-B patient derived human fibroblast cells at 20 uM incubated for 48 hrs by indirect immunofluorescence staining analysis; assay type: functional, cell-based; in short: as §2
Fibroblast [12] = assay: Inhibition of lysosomal defects in Sanfilippo-A patient derived human fibroblast cells assessed as reduction in accumulation of enlarged LAMP1-positive lysosomal structures within the cytoplasm at 20 uM incubated for 48 hrs by LAMP1 staining based indirect immunofluorescence assay; assay type: functional, cell-based; in short: as §2
Fibroblast [13] = assay: Inhibition of lysosomal defects in MPS-1 patient derived human fibroblast cells assessed as reduction in accumulation of enlarged LAMP1-positive lysosomal structures within the cytoplasm at 20 uM incubated for 48 hrs by LAMP1 staining based indirect immunofluorescence assay; assay type: functional, cell-based; in short: as §2
Fibroblast [14] = assay: Inhibition of heparan sulfate accumulation on cell membrane in MPS-1 patient derived human fibroblast cells at 20 uM incubated for 48 hrs by indirect immunofluorescence staining analysis; assay type: functional, cell-based; in short: as §2
HeLa [15] = assay: Downregulation of EXT1 protein expression in human HeLa cells at 20 uM incubated for 24 hrs by western blot analysis; assay type: functional, cell-based
HeLa [16] = assay: Downregulation of SDC2 protein expression in human HeLa cells at 20 uM incubated for 24 hrs by western blot analysis; assay type: functional, cell-based
HeLa [17] = assay: Upregulation of NAGLU protein expression in human HeLa cells at 20 uM incubated for 24 hrs by western blot analysis; assay type: functional, cell-based
SK-N-BE(2) [18] = assay: Upregulation of NAGLU protein expression in human SK-NBE cells at 20 uM incubated for 24 hrs by western blot analysis; assay type: functional, cell-based
In short: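 Western blot of control SK-NBE clone and NAGLU-shRNA SK-NBE clone (RPMI, 10% FBS, puromycin 0.7 μg/mL) after 24 h at 20 μM. Lysis, Bradford assay, 50 μg per lane, nitrocellulose transfer, anti-NAGLU antibody overnight at 4 °C, HRP secondary and ECL. GAPDH re-probe for loading.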

[19] = target: T1, Alpha-N-acetylglucosaminidase (Homo sapiens) (UniProt P54802); assay: Inhibition of NAGLU in human HDFa cells using 4-methylumbelliferyl-N-acetyl-alpha-D-glucosaminide as substrate upto 1 mM by fluorescence based analysis; assay type: cell-based
T1 sequence (whole entry): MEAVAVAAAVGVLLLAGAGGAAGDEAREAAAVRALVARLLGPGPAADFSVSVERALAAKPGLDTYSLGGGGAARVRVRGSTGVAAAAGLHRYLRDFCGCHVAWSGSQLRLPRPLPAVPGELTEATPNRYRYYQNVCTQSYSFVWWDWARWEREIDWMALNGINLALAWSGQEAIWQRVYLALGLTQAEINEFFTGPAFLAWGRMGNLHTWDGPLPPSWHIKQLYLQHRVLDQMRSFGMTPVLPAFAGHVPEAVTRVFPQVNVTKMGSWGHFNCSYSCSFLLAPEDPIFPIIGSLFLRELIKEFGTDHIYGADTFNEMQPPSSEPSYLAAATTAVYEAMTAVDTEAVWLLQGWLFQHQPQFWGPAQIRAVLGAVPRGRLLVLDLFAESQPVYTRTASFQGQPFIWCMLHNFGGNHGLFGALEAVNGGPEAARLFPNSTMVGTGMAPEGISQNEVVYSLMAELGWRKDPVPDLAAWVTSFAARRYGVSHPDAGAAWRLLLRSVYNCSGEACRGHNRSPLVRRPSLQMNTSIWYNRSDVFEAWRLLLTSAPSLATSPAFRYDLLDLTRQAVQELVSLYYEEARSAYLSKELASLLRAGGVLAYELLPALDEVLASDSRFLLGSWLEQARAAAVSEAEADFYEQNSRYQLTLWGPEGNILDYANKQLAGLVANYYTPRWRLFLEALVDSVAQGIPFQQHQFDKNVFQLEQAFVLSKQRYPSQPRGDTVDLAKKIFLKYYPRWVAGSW
In short: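 HDFa fibroblast lysate (freeze–thaw, Lowry protein) incubated 2 h with 4-methylumbelliferyl-N-acetyl-α-D-glucosaminide (2 mM substrate solution) in Na-acetate buffer pH 4.5, compound added to the reaction up to 1 mM. Fluorogenic hydrolysis normalized per mg protein per hour.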

[20] = test system: Alpha-N-acetylglucosaminidase (Homo sapiens), P54802 [UNDEFINED MUTATION]; assay: Nonactive chaperone activity against mutated NAGLU in Sanfilippo-B patient derived human fibroblast cells assessed as co-localization of NAGLU with lysosomes by measuring NAGLU/Lamp1-positive structures at 20 uM incubated for 48 hrs by indirect immunofluorescence staining based analysis; assay type: cell-based
In short: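 HDFa and MPS IIIB fibroblasts, with or without (mock) 20 μM compound, for 48 h on coverslips. Co-stained for NAGLU and Lamp1 with DAPI, confocal imaging. NAGLU–lysosome co-localization quantified as mean fluorescence relative to untreated cells, 50 random cells from three experiments.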

Row | SMILES | inhibition (SK-N-BE(2) [1]) | Activity (SK-N-BE(2) [2]) | Activity (HaCaT [3]) | Activity [4] | Activity (HaCaT [5]) | inhibition (SK-N-BE(2) [6]) | inhibition (SK-N-BE(2) [7]) | inhibition (SK-N-BE(2) [8]) | inhibition (Fibroblast [9]) | inhibition (Fibroblast [10]) | inhibition (Fibroblast [11]) | inhibition (Fibroblast [12]) | inhibition (Fibroblast [13]) | inhibition (Fibroblast [14]) | inhibition (HeLa [15]) | inhibition (HeLa [16]) | Activity (HeLa [17]) | Activity (SK-N-BE(2) [18]) | inhibition [19] | Activity [20]
1 | CCCCN1C[C@@H](O)[C@H](O)[C@@H](O)[C@@H]1CO.Cl | Active | inactive | Non-Toxic | Non-Toxic | Non-Toxic | Active | Active | Active | Active | Active | Active | Active | inactive | inactive | Active | inactive | Active | Active | inactive | Active
2 | COCCCCCCCCCN1C[C@@H](O)[C@H](O)[C@@H](O)[C@@H]1CO.Cl | Active | inactive | Non-Toxic | Non-Toxic | Non-Toxic | Active | Active | Active | Active | Active | Active | Active | inactive | inactive | inactive | inactive | Active | Active | inactive | Active
3 | Cl.OC[C@H]1[C@H](O)[C@@H](O)[C@H](O)CN1CCCCCOCC12CC3CC(CC(C3)C1)C2 | Active | inactive | Non-Toxic | Non-Toxic | Non-Toxic | Active | Active | Active | Active | Active | Active | Active | inactive | inactive | inactive | inactive | Active | Active | inactive | Active
4 | Cl.OC[C@@H]1NC[C@@H](O)[C@H](O)[C@H]1O | Active | inactive | Non-Toxic | Non-Toxic | Non-Toxic | Active | Active | Active | Active | Active | Active | Active | inactive | inactive | Active | inactive | Active | Active | inactive | Active
